What is called IC50 is the concentration at which inhibition is half-maximal. Higher therefore signals weaker potency. What is called CC50 is the concentration at which the toxic effect on the cells reaches its halfway point. The low end stands for greater toxicity to the cells, the high end for lower toxicity to the cells.

Structures are written as SMILES.

Data set [1] has as its system Staphylococcus aureus. The data set can be described thus: Antibacterial activity against Staphylococcus aureus ATCC6538. Format: functional, organism-based. In a few lines:
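S. aureus panel with doxycycline as reference drug; IC50 reported in µM.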

Data set [2] concerns Candida albicans. The data set can be described thus: Antifungal activity against Candida albicans ATCC59630. It counts as functional, organism-based. In a few lines:
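C. albicans panel with flucytosine as reference drug; IC50 reported in µM.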

For data set [3], the system named is Plasmodium falciparum. The data set can be described thus: Antiplasmodial activity against chloroquine-resistant Plasmodium falciparum K1 measured after 72 hrs by lactate dehydrogenase assay. Format: functional, organism-based. The settings on record: K1, 72 h. In a few lines:
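In vitro lactate dehydrogenase read-out on the chloroquine-resistant P. falciparum K1 strain; chloroquine was the reference drug.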

A short description of data set [4]: Cytotoxicity against human MRC5 cells measured after 7 days by MTT assay. Format: cell-based. To be noted: time 7 day. In a few lines: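 MRC-5 human foetal lung fibroblasts; tamoxifen as positive control; IC50 reported in µM.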
For orientation: Tetrazolium dyes change colour on reduction, which living cells bring about.

Data set [5] is described as follows: Selectivity index, ratio of CC50 for cytotoxicity against human MRC5 cells to IC50 for antiplasmodial activity against chloroquine-resistant plasmodium falciparum K1. Format: toxicity, cell-based. To be noted: read-out: Ratio CC50/IC50. In a few lines:
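Ratio of the MRC-5 value (human foetal lung fibroblasts, tamoxifen as cytotoxicity control) to the P. falciparum K1 value (lactate dehydrogenase assay, chloroquine control).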

Regarding `CC1(C)CC[C@]2(C(=O)O[C@@H]3O[C@H](CO)[C@@H](O)[C@H](O)[C@H]3O)CC[C@]3(C)C(=CC(=O)[C@@H]4[C@@]5(C)C[C@@H](O)[C@H](O)[C@@](C)(CO)[C@@H]5CC[C@]43C)[C@@H]2[C@@H]1O`, the IC50 in data set [1] is above 64 µM; in data set [2], above 64 µM; in data set [3], 13.9 µM. This compound also had a cytotoxic concentration (CC50) at 168 h in data set [4] above 64 µM. Also, the selectivity ratio in data set [5] was above 4.6.
As to `C[C@H]1c2cccc(O)c2C(=O)C2=C(O)[C@]3(O)C(=O)C(C(N)=O)=C(O)[C@@H](N(C)C)[C@@H]3[C@@H](O)[C@@H]21` [DOXYCYCLINE], inhibition in data set [1] was half-maximal at 0.28 µM (IC50).
For the compound `CC1(C)C=C2C3=CC(=O)[C@@H]4[C@@]5(C)C[C@@H](O)[C@H](O)[C@@](C)(CO)[C@@H]5CC[C@@]4(C)[C@]3(C)CC[C@@]2(C(=O)O)CC1`, the IC50 in data set [1] is above 64 µM; in data set [2], above 64 µM; in data set [3], 6.9 µM. The compound also showed a cytotoxic concentration (CC50) at 168 h in data set [4] above 64 µM. The selectivity ratio in data set [5] was above 9.27.
As to `C[C@]1(CO)CC[C@]2(C(=O)O)CC[C@]3(C)C(=CC[C@@H]4[C@@]5(C)C[C@@H](O)[C@H](O)[C@@](C)(CO)[C@@H]5CC[C@]43C)[C@@H]2C1`, the IC50 in data set [1] is above 64 µM; in data set [2], above 64 µM; in data set [3], 48.9 µM. The compound also displayed a CC50 at 168 h in data set [4] above 64 µM. The selectivity ratio in data set [5] is above 1.31.
In the case of `CC1(C)CC[C@]2(C(=O)O)CC[C@]3(C)C(=CC(=O)[C@@H]4[C@@]5(C)C[C@@H](O)[C@H](O)[C@](C)(CO)[C@@H]5CC[C@]43C)[C@@H]2[C@H]1O`, the IC50 in data set [1] was above 64 µM; in data set [2], above 64 µM; in data set [3], 6.1 µM. For the same compound, in data set [4], the half-maximal cytotoxic concentration (CC50) at 168 h was above 64 µM. Further, in data set [5], the selectivity ratio is above 10.5.
As to `CC1(C)CC[C@]2(C(=O)O[C@@H]3O[C@H](CO)[C@@H](O)[C@H](O)[C@H]3O)CC[C@]3(C)C(=CC(=O)[C@@H]4[C@@]5(C)C[C@@H](O)[C@H](O)[C@@](C)(CO)[C@@H]5CC[C@]43C)[C@@H]2[C@H]1O`, the IC50 in data set [1] is above 64 µM; in data set [2], above 64 µM; in data set [3], 11.3 µM. In data set [4], the CC50 at 168 h was above 64 µM. The selectivity ratio in data set [5] is above 5.7.
Take `CC1(C)CC[C@]2(C(=O)O)CC[C@]3(C)C(=CC(=O)[C@@H]4[C@@]5(C)C[C@@H](O)[C@H](O)[C@@](C)(CO)[C@@H]5CC[C@]43C)[C@@H]2[C@H]1O`: the 50% inhibitory concentration (IC50) in data set [1] is above 64 µM; in data set [2], above 64 µM; in data set [3], 10.1 µM. This compound also returned a 50% cytotoxic concentration (CC50) at 168 h in data set [4] above 64 µM. The selectivity ratio in data set [5] was above 6.3.
In the case of `CC1(C)CC[C@]2(C(=O)O[C@@H]3O[C@H](CO)[C@@H](O)[C@H](O)[C@H]3O)CC[C@]3(C)C(=CC(=O)[C@@H]4[C@@]5(C)C[C@@H](O)[C@H](O)[C@](C)(CO)[C@@H]5CC[C@]43C)[C@@H]2[C@H]1O`, the 50% inhibitory concentration (IC50) in data set [1] is above 64 µM; in data set [2], above 64 µM; in data set [3], 9.1 µM. In data set [4], this compound yielded a CC50 at 168 h above 64 µM. In data set [5], the selectivity ratio was above 7.
Turning to `Nc1nc(=O)[nH]cc1F` [FLUCYTOSINE], the IC50 in data set [2] was 0.7 µM.
For the compound `CC1(C)CC[C@]2(C(=O)O)CC[C@]3(C)C(=CC(=O)[C@@H]4[C@@]5(C)C[C@@H](O)[C@H](O)[C@](C)(CO)[C@@H]5CC[C@]43C)[C@@H]2[C@@H]1O`, the IC50 was above 64 µM in data set [1], above 64 µM in data set [2] and 6.1 µM in data set [3]. For the same compound, in data set [4], the CC50 at 168 h was above 64 µM. Further, the selectivity ratio in data set [5] is above 10.5.

Values taken from ChEMBL document CHEMBL4834407, “Antiplasmodial Oleanane Triterpenoids from Terminalia albida Root Bark” (J Nat Prod, 2021).
